This is an account of results in ChEMBL document CHEMBL1139401, “5-(4-Chlorophenyl)-5,6-dihydro-1,3-oxazepin-7(4H)-one derivatives as lipophilic cyclic analogues of baclofen: design, synthesis, and neuropharmacological evaluation” (2008).

Structures are written as SMILES.

The subject of one test is Mus musculus. Nature of the test: Neuropharmacological effect in albino mouse assessed as endurance time at 3 mg/kg, ip after 45 mins by rotarod test. It counts as functional. The conditions noted are these: route intraperitoneal. Put shortly: (§1)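 For the rotarod, the cylinder was 6 cm diameter, 30 cm high and turned at 12 rpm. Male albino mice were trained the day before to stay on for 300 s, and those not reaching this were excluded. Endurance time (max 300 s) was measured 30, 45, 60 and 90 min after ip drug in DMSO or vehicle. Five mice per group; mean ± SEM.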
For the molecule `CCCCCCCCCCC1=NCC(c2ccc(Cl)cc2)CC(=O)O1` (configuration not stated), the Activity is listed as 300 s.

On to `C=CCCCCCCCCC1=NCC(c2ccc(Cl)cc2)CC(=O)O1` (configuration not stated), for which the Activity worked out at 198 s.

The next test deals with Mus musculus. Description: Neuropharmacological effect in albino mouse assessed as endurance time at 3 mg/kg, ip after 60 mins by rotarod test. It is filed as functional. The conditions noted are these: route intraperitoneal. In outline: as §1
`CCCCCCCCCCC1=NCC(c2ccc(Cl)cc2)CC(=O)O1` (configuration not stated): the Activity was found to be 300 s.

With `C=CCCCCCCCCC1=NCC(c2ccc(Cl)cc2)CC(=O)O1` (configuration not stated), the Activity is reported as 185 s.

The next test concerns Mus musculus. Description: Neuropharmacological effect in albino mouse assessed as endurance time at 3 mg/kg, ip after 90 mins by rotarod test. It counts as functional. The conditions noted are these: route intraperitoneal. In outline:
as §1
(In general: The rotarod test checks motor coordination on a turning rod.)
Take `CCCCCCCCCCC1=NCC(c2ccc(Cl)cc2)CC(=O)O1` (configuration not stated): the Activity stood at 300 s.

Consider `C=CCCCCCCCCC1=NCC(c2ccc(Cl)cc2)CC(=O)O1` (configuration not stated), for which the Activity stood at 155 s.

For the next test, the system named is Mus musculus. Description: Muscle relaxant activity in albino mouse at 3 mg/kg, ip after 30 mins by traction test. It is filed as functional. Details: scale not given: the % may be the effect or the level left. Conditions: route intraperitoneal. Put shortly: (§2)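 Traction test in male albino mice (20–25 g), five per group, given drug ip in DMSO. Success required touching the wire with at least one hind paw within 5 s; otherwise scored as failure. Mice were tested 30, 45, 60 and 90 min after dosing, immediately before the rotarod. Results are % successful, mean ± SEM.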
With `CCCCCCCCCCC1=NCC(c2ccc(Cl)cc2)CC(=O)O1` (configuration not stated), the Activity came to 100%.

Take `C=CCCCCCCCCC1=NCC(c2ccc(Cl)cc2)CC(=O)O1` (configuration not stated): the Activity is given as 55%.

For a further test, the system named is Mus musculus. Description: Muscle relaxant activity in albino mouse at 3 mg/kg, ip after 45 mins by traction test. It is filed as functional. Details: scale not given: the % may be the effect or the level left. Conditions: route intraperitoneal. In outline: as §2
`CCCCCCCCCCC1=NCC(c2ccc(Cl)cc2)CC(=O)O1` (configuration not stated) gave an Activity of 100%.

As to `C=CCCCCCCCCC1=NCC(c2ccc(Cl)cc2)CC(=O)O1` (configuration not stated), the Activity is given as 50%.

A further test relates to Mus musculus. Nature of the test: Muscle relaxant activity in albino mouse at 3 mg/kg, ip after 60 mins by traction test. It counts as functional. Details: scale not given: the % may be the effect or the level left. The conditions noted are these: route intraperitoneal. In outline: as §2
For `CCCCCCCCCCC1=NCC(c2ccc(Cl)cc2)CC(=O)O1` (configuration not stated), the Activity is reported as 100%.

The molecule `C=CCCCCCCCCC1=NCC(c2ccc(Cl)cc2)CC(=O)O1` (configuration not stated) registered an Activity of 50%.

The next test relates to Mus musculus. Nature of the test: Muscle relaxant activity in albino mouse at 3 mg/kg, ip after 90 mins by traction test. It is filed as functional. On the set-up: scale not given: the % may be the effect or the level left. Conditions: route intraperitoneal. Put shortly:
as §2
`CCCCCCCCCCC1=NCC(c2ccc(Cl)cc2)CC(=O)O1` (configuration not stated) gave an Activity of 100%.

`C=CCCCCCCCCC1=NCC(c2ccc(Cl)cc2)CC(=O)O1` (configuration not stated) had an Activity of 53%.

The next test deals with Mus musculus. Nature of the test: Analgesic activity in albino mouse assessed as retention latency at 3 mg/kg, ip after 30 mins by hot plate test. It is filed as functional. The conditions noted are these: route intraperitoneal. In outline: (§3)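 Male albino mice (20–25 g), five per group, given drug in DMSO ip; vehicle controls got DMSO alone. Mice were placed in a glass cylinder on a 54 °C metal plate. Latency to hind-paw lick or jump was recorded, with a 30 s cut-off. Testing was 30, 45, 60 and 90 min post-injection. Values are mean ± SEM.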
As to `CCCCCCCCCCC1=NCC(c2ccc(Cl)cc2)CC(=O)O1` (configuration not stated), the Activity was determined as 8.12 s.

For the molecule `C=CCCCCCCCCC1=NCC(c2ccc(Cl)cc2)CC(=O)O1` (configuration not stated), the Activity is on record as 8.32 s.

A further test concerns Mus musculus. Nature of the test: Analgesic activity in albino mouse assessed as retention latency at 3 mg/kg, ip after 45 mins by hot plate test. It counts as functional. Conditions: route intraperitoneal. Put shortly: as §3
Regarding `CCCCCCCCCCC1=NCC(c2ccc(Cl)cc2)CC(=O)O1` (configuration not stated), the Activity was determined as 8.22 s.

As to `C=CCCCCCCCCC1=NCC(c2ccc(Cl)cc2)CC(=O)O1` (configuration not stated), the Activity is 14.34 s.

The test system of another test is Mus musculus. Nature of the test: Analgesic activity in albino mouse assessed as retention latency at 3 mg/kg, ip after 60 mins by hot plate test. It is filed as functional. Conditions: route intraperitoneal. In outline: as §3
For `CCCCCCCCCCC1=NCC(c2ccc(Cl)cc2)CC(=O)O1` (configuration not stated), the Activity is 9.23 s.

In the case of `C=CCCCCCCCCC1=NCC(c2ccc(Cl)cc2)CC(=O)O1` (configuration not stated), the Activity worked out at 19.73 s.

In a further test the test system is Mus musculus. Description: Analgesic activity in albino mouse assessed as retention latency at 3 mg/kg, ip after 90 mins by hot plate test. Conditions: route intraperitoneal. It counts as functional. In outline: as §3
For `CCCCCCCCCCC1=NCC(c2ccc(Cl)cc2)CC(=O)O1` (configuration not stated), the Activity is on record as 9.33 s.

Consider `C=CCCCCCCCCC1=NCC(c2ccc(Cl)cc2)CC(=O)O1` (configuration not stated), for which the Activity worked out at 21.42 s.

The subject of another test is Mus musculus. Description: Neuropharmacological effect in albino mouse assessed as onset of loss of righting reflex at 3 mg/kg, ip. It is filed as functional. Conditions: route intraperitoneal. In outline: (§4)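 Male albino mice (20–25 g), five per group, injected ip (drug in DMSO). Loss of righting reflex was inability to right within 30 s, after which mice were laid supine in a 90° trough. Return was righting twice within 1 min. Onset was recorded, and duration was the time from loss to return. Values are mean ± SEM.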
Consider `C=CCCCCCCCCC1=NCC(c2ccc(Cl)cc2)CC(=O)O1` (configuration not stated), for which the Activity worked out at 36.63 min.

A further test deals with Mus musculus. Description: Neuropharmacological effect in albino mouse assessed as duration of loss of righting reflex at 3 mg/kg, ip. It is filed as functional. Conditions: route intraperitoneal. In outline:
as §4
Turning to `C=CCCCCCCCCC1=NCC(c2ccc(Cl)cc2)CC(=O)O1` (configuration not stated), the Activity was 55.33 min.

The subject of the next test is Mus musculus. Nature of the test: Neuropharmacological effect in albino mouse assessed as spontaneous locomotor activity at 3 mg/kg, ip after 30 mins. It counts as functional. The conditions noted are these: route intraperitoneal. Put shortly:
(§5)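 Male albino mice (20–25 g), five per group, got ip drug in DMSO or DMSO vehicle and went back to their home cages. After 30, 45, 60 or 90 min each was placed alone in a Plexiglas box and spontaneous locomotor activity was recorded. Tests were run in the morning. Values are mean ± SEM.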
As for `CCCCCCCCCCC1=NCC(c2ccc(Cl)cc2)CC(=O)O1` (configuration not stated), the Activity worked out at 45.24 m.

For `C=CCCCCCCCCC1=NCC(c2ccc(Cl)cc2)CC(=O)O1` (configuration not stated), the Activity came to 25.36 m.

The next test deals with Mus musculus. Nature of the test: Neuropharmacological effect in albino mouse assessed as spontaneous locomotor activity at 3 mg/kg, ip after 45 mins. It counts as functional. Conditions: route intraperitoneal. In outline:
as §5
With `CCCCCCCCCCC1=NCC(c2ccc(Cl)cc2)CC(=O)O1` (configuration not stated), the Activity is 43.46 m.

`C=CCCCCCCCCC1=NCC(c2ccc(Cl)cc2)CC(=O)O1` (configuration not stated): the Activity was 20.56 m.

The next test deals with Mus musculus. Description: Neuropharmacological effect in albino mouse assessed as spontaneous locomotor activity at 3 mg/kg, ip after 60 mins. It counts as functional. The conditions noted are these: route intraperitoneal. In outline:
as §5
For the molecule `CCCCCCCCCCC1=NCC(c2ccc(Cl)cc2)CC(=O)O1` (configuration not stated), the Activity came to 42.79 m.

For `C=CCCCCCCCCC1=NCC(c2ccc(Cl)cc2)CC(=O)O1` (configuration not stated), the Activity is 19.43 m.

The test system of a further test is Mus musculus. Description: Neuropharmacological effect in albino mouse assessed as spontaneous locomotor activity at 3 mg/kg, ip after 90 mins. It is filed as functional. Conditions: route intraperitoneal. In outline:
as §5
Consider `CCCCCCCCCCC1=NCC(c2ccc(Cl)cc2)CC(=O)O1` (configuration not stated), for which the Activity came to 40.13 m.

With `C=CCCCCCCCCC1=NCC(c2ccc(Cl)cc2)CC(=O)O1` (configuration not stated), the Activity worked out at 18.56 m.

For a further test, the system named is Mus musculus. Nature of the test: Neuropharmacological effect in albino mouse assessed as endurance time at 3 mg/kg, ip after 30 mins by rotarod test. It is filed as functional. The conditions noted are these: route intraperitoneal. In outline: as §1
As to `CCCCCCCCCCC1=NCC(c2ccc(Cl)cc2)CC(=O)O1` (configuration not stated), the Activity is 300 s.

For the molecule `C=CCCCCCCCCC1=NCC(c2ccc(Cl)cc2)CC(=O)O1` (configuration not stated), the Activity is recorded as 222 s.

The test system of a further test is Mus musculus. Description: Decrease in cognitive impairment in albino mouse assessed as retention latency at 3 mg/kg, ip after 30 mins by passive avoidance reflex test. It is filed as functional. The conditions noted are these: route intraperitoneal. In outline:
(§6)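 Passive avoidance in male albino mice (20–25 g), five per group, housed singly from the day before training. Drug in DMSO was given ip 30, 45, 60 or 90 min before the training trial. Mice were put in the light side of a two-compartment apparatus and the door to the dark side was opened. The retention test next day used the shock generator off. Latency reported as mean ± SEM.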
In the case of `CCCCCCCCCCC1=NCC(c2ccc(Cl)cc2)CC(=O)O1` (configuration not stated), the Activity was found to be 163.53 s.

`C=CCCCCCCCCC1=NCC(c2ccc(Cl)cc2)CC(=O)O1` (configuration not stated): the Activity was found to be 148.82 s.

For a further test, the system named is Mus musculus. Nature of the test: Decrease in cognitive impairment in albino mouse assessed as retention latency at 3 mg/kg, ip after 45 mins by passive avoidance reflex test. Conditions: route intraperitoneal. It is filed as functional. In outline:
as §6
With `CCCCCCCCCCC1=NCC(c2ccc(Cl)cc2)CC(=O)O1` (configuration not stated), the Activity was determined as 163.23 s.

Take `C=CCCCCCCCCC1=NCC(c2ccc(Cl)cc2)CC(=O)O1` (configuration not stated): the Activity is listed as 118.32 s.

The next test relates to Mus musculus. Nature of the test: Decrease in cognitive impairment in albino mouse assessed as retention latency at 3 mg/kg, ip after 60 mins by passive avoidance reflex test. It is filed as functional. The conditions noted are these: route intraperitoneal. In outline: as §6
On to `CCCCCCCCCCC1=NCC(c2ccc(Cl)cc2)CC(=O)O1` (configuration not stated), for which the Activity turned out to be 160.43 s.

Take `C=CCCCCCCCCC1=NCC(c2ccc(Cl)cc2)CC(=O)O1` (configuration not stated): the Activity was 95.35 s.

A further test relates to Mus musculus. Nature of the test: Decrease in cognitive impairment in albino mouse assessed as retention latency at 3 mg/kg, ip after 90 mins by passive avoidance reflex test. It is filed as functional. The conditions noted are these: route intraperitoneal. In outline: as §6
Consider `CCCCCCCCCCC1=NCC(c2ccc(Cl)cc2)CC(=O)O1` (configuration not stated), for which the Activity came out at 164.56 s.

As to `C=CCCCCCCCCC1=NCC(c2ccc(Cl)cc2)CC(=O)O1` (configuration not stated), the Activity came to 95.45 s.
